Data as given in ChEMBL document CHEMBL1141063, “Ligands with dual vitamin D3-agonistic and androgen-antagonistic activities” (Bioorg Med Chem Lett, 2005).

What was measured:
[1] = target: T1, Vitamin D3 receptor (Homo sapiens) (UniProt P11473); experiment: Vitamin D3 agonistic activity as effective dose for HL-60 monocytic cell differentiation; type: functional, cell-based
T1 sequence (whole entry): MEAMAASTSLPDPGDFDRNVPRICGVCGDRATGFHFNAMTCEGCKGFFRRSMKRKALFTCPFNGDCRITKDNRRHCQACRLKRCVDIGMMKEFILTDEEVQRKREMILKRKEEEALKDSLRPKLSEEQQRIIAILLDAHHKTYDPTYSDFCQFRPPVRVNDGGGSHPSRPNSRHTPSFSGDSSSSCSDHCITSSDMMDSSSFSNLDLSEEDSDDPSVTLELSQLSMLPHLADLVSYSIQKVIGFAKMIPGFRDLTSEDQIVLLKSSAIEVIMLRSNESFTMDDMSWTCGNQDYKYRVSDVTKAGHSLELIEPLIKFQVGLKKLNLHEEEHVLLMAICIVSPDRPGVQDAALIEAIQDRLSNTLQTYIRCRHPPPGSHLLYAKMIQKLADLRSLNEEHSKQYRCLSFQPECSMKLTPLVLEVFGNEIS
Outline: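 HL-60 cells held in RPMI 1640 with or without test compound for three days. Cells were then mixed 1:1 (v/v) with PBS containing 0.2% NBT and 20 nM TPA and kept 20 min at 37 °C. NBT-positive cells were counted among 200–300 cells to give the ED50. Differentiation was also checked by Wright–Giemsa morphology.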

Androgen receptor = target: T2, Androgen receptor (Homo sapiens, UniProt P10275); experiment: Binding affinity to androgen receptor by incubation with GST-hARLBD and [3H]testosterone
T2 sequence (P10275 whole entry): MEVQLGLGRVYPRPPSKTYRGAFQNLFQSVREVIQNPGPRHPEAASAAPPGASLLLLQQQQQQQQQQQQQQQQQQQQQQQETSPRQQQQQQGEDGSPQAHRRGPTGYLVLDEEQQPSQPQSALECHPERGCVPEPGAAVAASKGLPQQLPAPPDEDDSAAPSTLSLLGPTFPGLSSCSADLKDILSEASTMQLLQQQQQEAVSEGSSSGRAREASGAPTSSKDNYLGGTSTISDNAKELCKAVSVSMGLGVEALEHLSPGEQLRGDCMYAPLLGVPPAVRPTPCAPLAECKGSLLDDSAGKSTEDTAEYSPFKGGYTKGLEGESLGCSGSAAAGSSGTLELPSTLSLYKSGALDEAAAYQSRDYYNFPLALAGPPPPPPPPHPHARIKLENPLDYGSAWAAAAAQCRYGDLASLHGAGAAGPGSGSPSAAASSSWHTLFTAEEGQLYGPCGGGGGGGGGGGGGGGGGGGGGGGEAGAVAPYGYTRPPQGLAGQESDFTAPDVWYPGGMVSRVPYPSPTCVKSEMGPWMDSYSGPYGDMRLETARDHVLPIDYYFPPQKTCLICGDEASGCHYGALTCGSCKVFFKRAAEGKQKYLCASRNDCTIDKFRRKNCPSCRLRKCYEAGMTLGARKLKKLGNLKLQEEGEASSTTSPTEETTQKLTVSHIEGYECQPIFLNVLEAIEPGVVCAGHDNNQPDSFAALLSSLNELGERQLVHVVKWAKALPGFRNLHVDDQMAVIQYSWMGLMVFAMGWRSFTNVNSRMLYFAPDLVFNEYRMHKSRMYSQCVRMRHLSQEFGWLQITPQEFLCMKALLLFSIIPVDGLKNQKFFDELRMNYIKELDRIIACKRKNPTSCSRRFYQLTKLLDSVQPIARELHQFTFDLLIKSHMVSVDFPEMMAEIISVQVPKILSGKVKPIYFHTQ

[2] = Activity ratio of effective dose against vitamin D3 and inhibitory activity against androgen antagonistic activity; type: functional
Outline: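 Ratio of ED50 for HL-60 differentiation to IC50 for SC-3 growth inhibition. HL-60: cells in RPMI 1640 with or without compound for three days, then NBT 0.2% plus TPA 20 nM in PBS (1:1) for 20 min at 37 °C; NBT-positive cells counted among 200–300. SC-3: cells in MEM, 10% FBS, 10 nM testosterone with or without compound, three days, 37 °C, 5% CO2.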

| SMILES | ED50 [1] [nM] | Ki (Androgen receptor) [nM] | Ratio [2] |
| --- | --- | --- | --- |
| CCC(CC)(c1ccc(NCCC(C)(C)O)c(C)c1)c1ccc(NCCC(C)(C)O)c(C)c1 | 900 | 3380 | 0.13 |
| CCC(CC)(c1ccc(NCC(O)CO)c(C)c1)c1ccc(OCC(=O)C(C)(C)C)c(C)c1 (centres undefined) | 110 | 1170 | 14.5 |
| CCC(CC)(c1ccc(NCC(O)CO)c(C)c1)c1ccc(OCC(O)C(C)(C)C)c(C)c1 (centres undefined) | 52 | 1510 | 5.78 |
| CCC(CC)(c1ccc(OCC(O)CO)c(C)c1)c1ccc(OCC(O)C(C)(C)C)c(C)c1 (centres undefined) | 44 |  | 2.31 |
| CCC(CC)(c1ccc(NCC(O)C(C)(C)C)c(C)c1)c1ccc(NCC(O)C(C)(C)C)c(C)c1 (centres undefined) | 1200 |  | 1.2 |

Continued, in another order:

| ED50 [1] [nM] | Ki (Androgen receptor) [nM] | SMILES | Ratio [2] |
| --- | --- | --- | --- |
| 450 |  | CCC(CC)(c1ccc(NCC(=O)C(C)(C)C)c(C)c1)c1ccc(OCC(=O)C(C)(C)C)c(C)c1 | 0.38 |
| 410 |  | CCC(CC)(c1ccc(OCC(=O)C(C)(C)C)c(C)c1)c1ccc(OCC(=O)C(C)(C)C)c(C)c1 | 0.22 |
| 1500 |  | CCC(CC)(c1ccc(O)c(C)c1)c1ccc(NCC(=O)C(C)(C)C)c(C)c1 | 0.43 |
| 370 | 2900 | CCC(CC)(c1ccc(NCCC(C)(C)O)c(C)c1)c1ccc(OCC(=O)C(C)(C)C)c(C)c1 | 0.45 |
| 450 |  | CCC(CC)(c1ccc(NCC(=O)C(C)(C)C)c(C)c1)c1ccc(NCC(=O)C(C)(C)C)c(C)c1 | 0.45 |
